Assay results taken from PMC7125423 (Archives of Pharmacal Research, 2020).
Several values for one entry are separate records, joined by “and”; a condition that tells them apart may be missing. Identical values can stand only once.

Legend:
[1] = biological target: influenza H1N1 virus neuraminidase (Influenza A virus, UniProt P03468); assay: Neuraminidase inhibition screening assay; format: biochemical
[2] = test system: influenza virus A/Font Monmouth/47(H1N1, FM1); format: cell-based
IAV nucleoprotein (NP) = assay: Indirect immunofluorescence of viral NP in H1N1-infected MDCK cells; format: cell-based, influenza virus A/Font Monmouth/47(H1N1, FM1); conditions: at MNTD, 8 h after infection, compared to virus group
Procedure, shortened: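 Confluent MDCK monolayers were infected with 100 μL of 100 TCID50 H1N1 for 2 h at 37 °C. Inoculum was removed and test compound was added at its maximum non-toxic dose in DMEM. At 8 h post-infection, cells were fixed in ice-cold acetone/methanol (40:60) for 15 min. Staining used mouse anti-NP monoclonal antibody (1:100 in PBS, 1 h), then Alexa Fluor 488 anti-mouse IgG (1:100, 1 h), with DAPI for nuclei; imaged by fluorescence microscopy.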

MDCK cells = assay: Cell viability assay; format: cell-based, canine; conditions: 24 h, MTT
Procedure, shortened: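 Confluent MDCK cells (grown in DMEM with 10% FBS, penicillin and streptomycin, 5% CO2) were exposed to graded concentrations of test compound for 24 h. Viability was measured by MTT. The maximum non-toxic dose was taken from this assay and then used in the infection assays.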

neuraminidase = format: cell-based, influenza virus A/Font Monmouth/47(H1N1, FM1)
IFN-γ = assay: Cytokine in lung homogenate of IAV-infected mice; format: in vivo; conditions: day 5 after infection; different doses (100, 50, 25 mg/kg/day)
Procedure, shortened: (§1)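 Female SPF NIH mice (13–15 g) were infected with mouse-adapted IAV A/Font Monmouth/47 (H1N1, FM1). Controls were normal and placebo (saline, 0.5% Tween 80) groups. On day 5 post-infection, lungs were homogenised and centrifuged (4000×g, 15 min, 4 °C), and supernatants were stored at −80 °C. Cytokines were measured by anti-mouse ELISA kits; n = 10; mean ± SD of 3 separate experiments.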

TNF-α = assay: Cytokine in lung homogenate of IAV-infected mice; format: in vivo; conditions: day 5 after infection; different doses, except 25 mg/kg/day
Procedure, shortened: as §1

[3] = test system: influenza A/Font Monmouth/47(H1N1, FM1) virus; assay: Survival experiments in IAV-infected mice; format: in vivo, NIH mice; conditions: 100, 50 and 25 mg/kg/day, pre-infection and post-infection, oral gavage, 2 LD50, vs placebo
IL-6 = assay: Cytokine in lung homogenate of IAV-infected mice; format: in vivo; conditions: day 5 after infection; different doses (100, 50, 25 mg/kg/day)
Procedure, shortened: as §1

[4] = Dose safety of curcumin in mice; format: in vivo; conditions: 100 mg/kg/day
[5] = test system: influenza A/Font Monmouth/47(H1N1, FM1) virus; parameters: species or system NIH mice; conditions: mouse, in vivo
[6] = IC50, NA activity inhibition assay

Sequence of influenza H1N1 virus neuraminidase (P03468 whole entry): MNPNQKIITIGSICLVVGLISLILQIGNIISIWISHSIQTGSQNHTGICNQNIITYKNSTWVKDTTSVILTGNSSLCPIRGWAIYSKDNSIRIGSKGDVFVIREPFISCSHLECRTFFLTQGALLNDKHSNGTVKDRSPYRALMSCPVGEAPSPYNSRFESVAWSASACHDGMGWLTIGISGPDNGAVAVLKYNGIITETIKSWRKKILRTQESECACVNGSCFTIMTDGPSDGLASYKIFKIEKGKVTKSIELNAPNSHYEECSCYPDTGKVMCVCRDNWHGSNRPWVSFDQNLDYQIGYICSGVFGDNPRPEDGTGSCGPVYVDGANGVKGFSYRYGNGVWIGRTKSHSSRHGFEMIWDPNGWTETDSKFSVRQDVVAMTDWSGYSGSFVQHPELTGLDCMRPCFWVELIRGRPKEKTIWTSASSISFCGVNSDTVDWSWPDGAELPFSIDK

| Compound | IC50 [1, 6] [µM] | decrease of mRNA expression level of M gene [2] | mRNA expression level of M gene [2] [µM] | viral NP localisation (immunofluorescence) (IAV nucleoprotein (NP)) | MNTD (maximum non-toxic dose) (MDCK cells) [µM] | decrease of NA activity (neuraminidase) | neuraminidase activity in cell supernatant (neuraminidase) [mU/mL] | also measured |
| --- | --- | --- | --- | --- | --- | --- | --- | --- |
| O=C(/C=C/c1ccc(O)cc1)CC(=O)/C=C/c1ccc(O)cc1 [Bisdemethoxycurcumin] | 70.1 | about 2.13 fold | 0.47 ± 0.11 | a strong green fluorescent signal was observed in the cytoplasm | 20 | 2.45 fold | 0.40 ± 0.01 |  |
| COc1cc(/C=C/C(=O)CC(=O)/C=C/c2ccc(O)c(OC)c2)ccc1O [Curcumin-d6] |  |  |  |  |  |  |  | IC50 ([1]; NA activity inhibition assay): 18800 µM |
| [2H]C([2H])([2H])Oc1cc(/C=C/C(=O)CC(=O)/C=C/c2ccc(O)c(OC([2H])([2H])[2H])c2)ccc1O [Curcumin-d6] |  |  |  |  |  |  |  | pIC50 (expt.) ([1]; converted from IC50): 1.73 |
| COc1cc(/C=C/C(=O)CC(=O)/C=C/c2ccc(O)c(OC)c2)ccc1O [Curcumin] | 450 | about 5.26 fold | 0.19 ± 0.03 | less NP was observed in the cytoplasm | 25 | about 2.04 fold | 0.48 ± 0.03 | IFN-γ level in lung homogenate (IFN-γ): significantly attenuated the increases; TNF-α level in lung homogenate (TNF-α): significantly attenuated the increases; average survival time [3]: prolonged the average survival time; death protection rate [3]: promote the death protection rate significantly; IL-6 level in lung homogenate (IL-6): significantly attenuated the increases; weight and clinical symptoms (dose safety) [4]: remained stable in weight and showed no significant clinical symptoms; Lung index inhibition [5]: 22.42% and 23.6% and 35.75^** %; Lung pathological change degree [5]: 1.10 ± 0.39 and 0.92 ± 0.47 and 1.02 ± 0.55 |
| COc1cc(/C=C/C(O)=C/C(=O)/C=C/c2ccc(O)cc2)ccc1O [Demethoxycurcumin] | 200 |  |  |  |  |  |  |  |
| COc1cc(/C=C/C(=O)CC(=O)CCc2ccc(O)c(OC)c2)ccc1O [Dihydrocurcumin] |  | ~1.20 fold | 0.83 ± 0.09 | a strong green fluorescent signal was observed in the cytoplasm | 20 | ~1.81 fold | 0.54 ± 0.02 | IC50 ([1]; NA activity inhibition assay): 219 µM; pIC50 (expt.) ([1]; converted from IC50): 3.66 |
| COc1ccc(/C=C/C(=O)/C=C(O)/C=C/c2ccc(OC)c(OC)c2)cc1OC [Dimethylcurcumin] | 1610 |  |  |  |  |  |  |  |
| COc1cc(CCC(=O)CC(O)CCc2ccc(O)c(OC)c2)ccc1O (centres unmarked) [Hexahydrocurcumin] | 33700 |  |  |  |  |  |  | IC50 ([1]; pIC50 (expt.), converted from IC50): 33900 µM |
| COc1cc(CCC(O)CC(O)CCc2ccc(O)c(OC)c2)ccc1O (centres unmarked) [Octahydrocurcumin] | 1530 |  |  |  |  |  |  |  |
| CCC(CC)O[C@@H]1C=C(C(=O)O)C[C@H](N)[C@H]1NC(C)=O [Oseltamivir carboxylate, reference compound] |  | about 11.11 fold |  |  |  |  |  |  |
| NC(=O)c1ncn([C@@H]2O[C@H](CO)[C@@H](O)[C@H]2O)n1 [Ribavirin, reference compound] |  |  |  |  |  |  |  | Lung index [5]: 0.94 ± 0.29; Lung index inhibition [5]: 43%; Lung pathological change degree [5]: 0.87 ± 0.52 |
| COc1cc(CCC(=O)CC(=O)CCc2ccc(O)c(OC)c2)ccc1O [Tetrahydrocurcumin] | 203 |  |  |  |  |  |  |  |
| Tetramethylcurcumin |  | about 3.85 fold | 0.26 ± 0.07 | less NP was observed in the cytoplasm | 15 | 2.65 fold | 0.37 ± 0.06 | IC50 ([1]; NA activity inhibition assay): 226 µM; pIC50 (expt.) ([1]; converted from IC50): 3.65 |
